Reference: ChEMBL document CHEMBL2385009, “Guaiane-type sesquiterpenes from Curcuma phaeocaulis and their inhibitory effects on nitric oxide production” (J Nat Prod, 2013)

Tests used:
[1] = tested on: RAW264.7; experiment: Cytotoxicity against mouse RAW264.7 cells at IC50 by MTT assay; assay type: cell-based
[2] = tested on: RAW264.7; experiment: Antiinflammatory activity in mouse RAW264.7 cells assessed as inhibition of LPS-induced nitric oxide production after 24 hrs by Griess assay; assay type: functional, cell-based; conditions: RAW264.7, 24 h
In short: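 RAW 264.7 cells seeded at 1 × 10^5 cells/well, stimulated with LPS 1 μg/mL with or without test compound, 37 °C for 24 h. Nitrite in cell-free supernatant, taken as the NO indicator, measured by Griess reaction: supernatant mixed 1:1 with equal parts 1% sulfanilamide in 5% phosphoric acid and 0.1% N-(1-naphthyl)ethylenediamine, absorbance at 540 nm. Values given as IC50.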

CC(C)C1=C[C@H]2[C@@H](CC[C@]2(C)O)[C@](C)(O)CC1 [ALISMOXIDE]
Activity [1]: Non-toxic | IC50 [2]: 4.3 µM

CC1=C[C@]2(O)O[C@@]3(CC2=C(C)C)[C@@H](C)CC[C@@H]13 [CURCUMENOL]
Activity [1]: Non-toxic | IC50 [2]: 4.2 µM

CC1=CC(=O)CC[C@@H]2[C@@](C)(O)CC[C@@]12O
Activity [1]: Non-toxic | IC50 [2]: 19.6 µM

CC(C)=C1C[C@H]2[C@H](CC[C@]2(C)O)[C@@](C)(O)CC1=O [ISOZEDOARONDIOL]
Activity [1]: Non-toxic | IC50 [2]: 1.4 µM

CC1=C2C[C@@H]3[C@H](CC[C@@]3(C)O)[C@@](C)(O)C[C@@H]2OC1=O
Activity [1]: Non-toxic | IC50 [2]: 57.9 µM

CC1=C2C[C@@H]3[C@@](C)(O)CC[C@]3(O)[C@](C)(O)C=C2OC1=O [ZEDOALACTONE B]
Activity [1]: Non-toxic | IC50 [2]: 1.3 µM

COc1ccc2c(c1)c(CC(=O)O)c(C)n2C(=O)c1ccc(Cl)cc1 [INDOMETHACIN]
IC50 [2]: 12.1 µM

C=C1C[C@]2(O)O[C@@]3(CC2=C(C)C)[C@@H](C)CC[C@@H]13 [ISOCURCUMENOL]
Activity [1]: Non-toxic | IC50 [2]: 9.8 µM

CC(C)=C1C[C@H]2[C@H](CC[C@]2(C)O)[C@](C)(O)CC1=O [(1S,4S,5S,10R)-ZEDOARONDIOL]
Activity [1]: Non-toxic | IC50 [2]: 16.7 µM

CC1=C2C[C@H]3[C@H](CC[C@]3(C)O)[C@@](C)(O)C[C@@H]2OC1=O [ZEDOALACTONE C]
Activity [1]: Non-toxic | IC50 [2]: 61.8 µM

CC1=C2C[C@H]3[C@@](C)(O)CC[C@@]34O[C@@]2(C[C@@]4(C)O)OC1=O
Activity [1]: Non-toxic | IC50 [2]: 1.5 µM

CC1=C[C@@]2(O)O[C@@]3(CC2=C(C)C)[C@H](C)CC[C@@H]13
Activity [1]: Non-toxic | IC50 [2]: 52.2 µM

C[C@]12CCC(=O)C=C1CC[C@@H]1[C@@H]2[C@@H](O)C[C@@]2(C)[C@H]1CC[C@]2(O)C(=O)CO [HYDROCORTISONE]
IC50 [2]: 43.8 µM

CC1=CC(=O)[C@@]2(C[C@]3(O)[C@@H](C)CC[C@@H]13)OC2(C)C [OXYCURCUMENOL EPOXIDE]
Activity [1]: Non-toxic | IC50 [2]: 57.4 µM

CC(C)=C1C[C@H]2[C@@H](CC[C@]2(C)O)[C@](C)(O)CC1=O [ZEDOARONDIOL]
Activity [1]: Non-toxic | IC50 [2]: 54.2 µM

CC(=O)CCc1ccc(C(C)(C)O)c(=O)cc1C [CURCUMADIONOL]
Activity [1]: Non-toxic | IC50 [2]: 54.2 µM

CC1=C2C[C@H]3[C@H](CC[C@]3(C)O)[C@](C)(O)C=C2OC1=O
Activity [1]: Non-toxic | IC50 [2]: 2.9 µM

CC1=C2C[C@@H]3[C@@](C)(O)CC[C@@]3(O)[C@](C)(O)C=C2OC1=O
Activity [1]: Non-toxic | IC50 [2]: 3 µM

CC1=CC(=O)C(=C(C)C)C[C@H]2[C@H]1CC[C@]2(C)O [PROCURCUMENOL]
Activity [1]: Non-toxic | IC50 [2]: 13.7 µM

CC1=C2C[C@H]3[C@H](CC[C@]3(C)O)[C@@](C)(O)C[C@H]2OC1=O [ZEDOALACTONE A]
Activity [1]: Non-toxic | IC50 [2]: 1.6 µM

CC1=C2C[C@@H]3[C@H](CC[C@@]3(C)O)[C@](C)(O)C[C@H]2OC1=O
Activity [1]: Non-toxic | IC50 [2]: 1.9 µM

CC(C)C1=C[C@@H]2[C@@H](CC[C@@H]2C)[C@@](C)(O)CC1
Activity [1]: Non-toxic | IC50 [2]: 11.4 µM

CC1=C2C[C@H]3[C@H](CC[C@]3(C)O)[C@@](C)(O)C[C@]2(O)OC1=O [ZEDOAROLIDE B]
Activity [1]: Non-toxic | IC50 [2]: 4.6 µM

CC1=CC(=O)C(=C(C)C)C[C@@]2(O)[C@H]1CC[C@]2(C)O [PROCURCUMADIOL]
Activity [1]: Non-toxic | IC50 [2]: 11.7 µM

Cc1cc(=O)c(C(C)(C)O)cc2c1CC[C@]2(C)O
Activity [1]: Non-toxic | IC50 [2]: 5.9 µM

CC(C)=C1C[C@H]2[C@@H](CC[C@]2(C)O)[C@@](C)(O)CC1=O
Activity [1]: Non-toxic | IC50 [2]: 10.3 µM

CC1=C2C[C@@H]3[C@@](C)(O)CC[C@]3(O)[C@@](C)(O)C=C2OC1=O [ZEDOALACTONE D]
Activity [1]: Non-toxic | IC50 [2]: 1.6 µM

CC1=C2C[C@]3(O)[C@H](C)CC[C@H]3[C@@](C)(O)C=C2OC1=O
Activity [1]: Non-toxic | IC50 [2]: 30.1 µM

CC1=C2C[C@@H]3[C@@](C)(O)CC[C@]34O[C@]4(C)[C@H](O)[C@]2(O)OC1=O [ZEDOAROLIDE A]
Activity [1]: Non-toxic | IC50 [2]: 87.1 µM

CC(C)=C1C[C@H]2[C@@H](CC[C@]2(C)O)C(CO)=CC1=O
Activity [1]: Non-toxic | IC50 [2]: 12.9 µM
